In data set [1] the test system is Mus musculus. Briefly: BDF1 male mice were administered with 250 mg/kg intraperitoneally and percent change in iron levels was determined in Feces. The data set is classed as functional. Conditions: route intraperitoneal. Summed up: (§1)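 Male BDF1 mice were hypertransfused with washed, heat-treated (50 °C, 30 min) canine red cells. Starting 2 days after the last transfusion, they received one ip injection daily for 7 days, in distilled water or an aqueous suspension with Polysorbate 80 (2% final). Group urine was collected every 24 h. Feces were digested in 1 N HCl (90 °C, 30 min, triplicate). Liver and spleen were homogenized. Iron was measured by atomic absorption and reported as % change vs transfused controls.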

The test system of data set [2] is Mus musculus. Briefly: BDF1 male mice were administered with 250 mg/kg intraperitoneally and percent change in iron levels was determined in Liver. Particulars: route intraperitoneal. The data set is classed as functional. Summed up:
as §1

Data set [3] deals with Mus musculus. Briefly: BDF1 male mice were administered with 250 mg/kg intraperitoneally and percent change in iron levels was determined in Spleen. The data set is classed as functional. Conditions: route intraperitoneal. Summed up:
as §1

Data set [4] concerns Mus musculus. Briefly: BDF1 male mice were administered with 250 mg/kg intraperitoneally and percent change in iron levels was determined in Urine. The data set is classed as functional. Particulars: route intraperitoneal. Summed up:
as §1

Data set [5] relates to Mus musculus. Briefly: BDF1 male mice were administered with 250 mg/kg intraperitoneally and number of survivors was determined out of 240 tested. Conditions: route intraperitoneal. The data set is classed as functional. Summed up: (§2)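 Male BDF1 mice were iron-loaded by transfusion of canine red cells. The cells were heparinised, washed twice in isotonic saline and heated at 50 °C for 30 min. Dosing started two days after the last transfusion, once daily for 7 consecutive days. Compounds were given in distilled water or as a fine aqueous suspension with Polysorbate 80 (2% final). Toxic signs were recorded daily and survivors counted per group.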

In data set [6] the test system is Mus musculus. Briefly: BDF1 male mice were administered with 200 mg/kg po and percent change in iron levels was determined in Feces. The data set is classed as functional. Summed up:
(§3)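 Hypertransfused male BDF1 mice (canine red cells, washed and heated at 50 °C for 30 min) were dosed orally for 7 days with compound in distilled water or a fine suspension with Polysorbate 80 (2% final). Daily group urine and pooled feces (1 N HCl digest, 90 °C, 30 min, triplicate) were collected, and liver and spleen were homogenized. Iron was measured by atomic absorption and reported as % change vs transfused control.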

Data set [7] has as its system Mus musculus. Briefly: BDF1 male mice were administered with 200 mg/kg po and percent change in iron levels was determined in Liver. The data set is classed as functional. Summed up: as §3
The subject of data set [8] is Mus musculus. Briefly: BDF1 male mice were administered with 200 mg/kg po and percent change in iron levels was determined in spleen. The data set is classed as functional. Summed up: as §3
Data set [9] concerns Mus musculus. Briefly: BDF1 male mice were administered with 200 mg/kg poand percent change in iron levels was determined in Urine. Format: functional. The gist of the method: as §3
Data set [10] concerns Mus musculus. Briefly: BDF1 male mice were administered with the compound and number of survivors was determined at a dose 200 mg/kg po. Format: functional. The gist of the method:
as §2

For data set [11], the system named is Mus musculus. Briefly: BDF1 male mice were administered with 300 mg/kg orally and percent change in iron levels was determined in Feces. The data set is classed as functional. Conditions: route oral. Summed up:
as §3

In data set [12] the test system is Mus musculus. Briefly: BDF1 male mice were administered with 300 mg/kg orally and percent change in iron levels was determined in Liver. The data set is classed as functional. Conditions: route oral. Summed up:
as §3

In data set [13] the test system is Mus musculus. Briefly: BDF1 male mice were administered with 300 mg/kg orally and percent change in iron levels was determined in Spleen. The data set is classed as functional. Particulars: route oral. Summed up: as §3
Data set [14] concerns Mus musculus. Briefly: BDF1 male mice were administered with 300 mg/kg orally and percent change in iron levels was determined in Urine. Format: functional. Particulars: route oral. Summed up: as §3
Data set [15] has as its system Mus musculus. Briefly: BDF1 male mice were administered with 400 mg/kg orally and percent change in iron levels was determined in Feces. Format: functional. Conditions: route oral. Summed up: as §3
The test system of data set [16] is Mus musculus. Briefly: BDF1 male mice were administered with 600 mg/kg orally and percent change in iron levels was determined in Feces. Format: functional. Particulars: route oral. The gist of the method:
as §3

Data set [17] has as its system Mus musculus. Briefly: BDF1 male mice were administered with 600 mg/kg orally and percent change in iron levels was determined in Liver. The data set is classed as functional. Conditions: route oral. Summed up:
as §3

The test system of data set [18] is Mus musculus. Briefly: BDF1 male mice were administered with 600 mg/kg orally and percent change in iron levels was determined in Spleen. The data set is classed as functional. Particulars: route oral. Summed up:
as §3

Data set [19] concerns Mus musculus. Briefly: BDF1 male mice were administered with 600 mg/kg orally and percent change in iron levels was determined in Urine. Format: functional. Particulars: route oral. The gist of the method: as §3
Data set [20] deals with Mus musculus. Briefly: BDF1 male mice were administered with 75 mg/kg orally and percent change in iron levels was determined in Feces. Format: functional. Particulars: route oral. Summed up: as §3
The subject of data set [21] is Mus musculus. Briefly: BDF1 male mice were administered with 75 mg/kg orally and percent change in iron levels was determined in Liver. Format: functional. Particulars: route oral. Summed up: as §3
For data set [22], the system named is Mus musculus. Briefly: BDF1 male mice were administered with 75 mg/kg orally and percent change in iron levels was determined in Spleen. The data set is classed as functional. Particulars: route oral. Summed up:
as §3

Data set [23] concerns Mus musculus. Briefly: BDF1 male mice were administered with 75 mg/kg orally and percent change in iron levels was determined in Urine. Format: functional. Particulars: route oral. The gist of the method:
as §3

For data set [24], the system named is Mus musculus. Briefly: BDF1 male mice were administered with 150 mg/kg orally and percent change in iron levels was determined in Spleen. Format: functional. Particulars: route oral. The gist of the method:
(§4)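 Male BDF1 mice made iron-overloaded by transfusion of washed, heat-treated (50 °C, 30 min) canine red cells. Dosing began 2 days after the last transfusion, once daily for 7 days, in distilled water or 2% Polysorbate 80 suspension. Daily group urine was collected. Pooled feces were digested in 1 N HCl (90 °C, 30 min). Liver and spleen were homogenized in saline. Iron was measured by atomic absorption and expressed as % change vs transfused controls.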

In data set [25] the test system is Mus musculus. Briefly: BDF1 male mice were administered with 150 mg/kg orally and percent change in iron levels was determined in Urine. Conditions: route oral. Format: functional. Summed up: as §4
The test system of data set [26] is Mus musculus. Briefly: BDF1 male mice were administered with 400 mg/kg orally and percent change in iron levels was determined in Liver. The data set is classed as functional. Particulars: route oral. The gist of the method: as §3
The subject of data set [27] is Mus musculus. Briefly: BDF1 male mice were administered with 400 mg/kg orally and percent change in iron levels was determined in Spleen. The data set is classed as functional. Conditions: route oral. The gist of the method: as §3
Data set [28] relates to Mus musculus. Briefly: BDF1 male mice were administered with 400 mg/kg orally and percent change in iron levels was determined in Urine. Format: functional. Conditions: route oral. The gist of the method:
as §3

Data set [29] has as its system Mus musculus. Briefly: BDF1 male mice were administered with 150 mg/kg orally and percent change in iron levels was determined in Feces. The data set is classed as functional. Conditions: route oral. The gist of the method:
as §4

In data set [30] the test system is Mus musculus. Briefly: BDF1 male mice were administered with 150 mg/kg orally and percent change in iron levels was determined in Liver. Format: functional. Conditions: route oral. The gist of the method:
as §4

The test system of data set [31] is Mus musculus. Briefly: BDF1 male mice were administered with the compound and number of survivors was determined at a dose 150 mg/kg peroral out of 6 tested. Format: functional. Particulars: route oral. Summed up:
as §2

Data set [32] relates to Mus musculus. Briefly: BDF1 male mice were administered with the compound and number of survivors was determined at a dose 300 mg/kg peroral out of 6 tested. Format: functional. Conditions: route oral. The gist of the method:
as §2

In data set [33] the test system is Mus musculus. Briefly: BDF1 male mice were administered with the compound and number of survivors was determined at a dose 400 mg/kg peroral out of 10 tested. Conditions: route oral. Format: functional. The gist of the method:
as §2

In data set [34] the test system is Mus musculus. Briefly: BDF1 male mice were administered with the compound and number of survivors was determined at a dose 600 mg/kg peroral out of 6 tested. Format: functional. Conditions: route oral. The gist of the method:
as §2

Data set [35] concerns Mus musculus. Briefly: BDF1 male mice were administered with the compound and number of survivors was determined at a dose 75 mg/kg peroral out of 6 tested. The data set is classed as functional. Particulars: route oral. Summed up: as §2
Data set [36] in a line: First order rate constant was determined Spectrophotometrically at pH 7.5.
The nature of data set [37]: Half life was determined at pH 7.5 in the presence of Fe(III) Half life was determined Spectrophotometrically.

Regarding `CC(=O)N(O)CCCCCNC(=O)CCC(=O)N(O)CCCCCNC(=O)CCC(=O)N(O)CCCCCN` [DEFEROXAMINE], the Iron change was 7% in [1], -24% in data set [2], 2% in data set [3] and 270% in [4]. Besides, the No. of survivors in data set [5] came out at 240.
Take `CC(=O)Oc1ccccc1CN(CCN(CC(=O)OC(C)(C)C)Cc1ccccc1OC(C)=O)CC(=O)OC(C)(C)C`: the Iron change is -1% in data set [6], 16% in data set [7], -6% in data set [8] and -4% in data set [9]. This compound also yielded a No. of survivors in data set [10] of 10.
In general, half-life refers to the time in which the quantity being followed falls by half. As to `CC(C)OC(=O)CN(CCN(CC(=O)OC(C)C)Cc1ccccc1O)Cc1ccccc1O`, the Iron change in data set [11] is recorded as -1%; in data set [12], -45%; in data set [13], -7%; in [14], 76%; in [15] it was -5%; in [16] it was 5%. Besides, the Iron change in data set [17] is on record as -56%; in data set [18], -27%; in [19], 141%; in data set [20], 1%; in data set [21], -34%; in data set [22] it was -10%. Also, the Iron change in data set [23] is -10%; in data set [24], 2%; in [25], 33%; in data set [26], -45%; in [27] it was -13%; in [28], 233%. The figures for the Iron change in [29] and in [30] were 23% and -32%, respectively. The No. of survivors was found to be 6 in data set [31]; 6 in [32]; 10 in [33]; 6 in data set [34]; 6 in data set [35]. Besides, the “10E2 k1” value in [36] amounted to 0.542 min⁻¹. Further, the half-life in data set [37] came out at 2.15 h.

Source of the values: ChEMBL document CHEMBL1123309, “Esters and lactones of phenolic amino carboxylic acids: prodrugs for iron chelation” (J Med Chem, 1986).
